Laboratory results taken from ChEMBL document CHEMBL3351370, “Straightforward entry to pyrido[2,3-d]pyrimidine-2,4(1H,3H)-diones and their ADME properties” (Bioorg Med Chem, 2014).
Values after ≈ are worked out from the molar mass of the structure shown.

Legend:
[1] = tested on: Liver microsome; assay: Stability in human liver microsomes assessed as metabolite formation at 8 uM at 37 degC in presence of NADPH and glucose-6-phosphate; type: ADME
Procedure, shortened: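 Compound 8 µM with pooled human liver microsomes (45 donors, 0.5 mg protein/ml) in 0.1 M phosphate buffer pH 7.4 with 3 mM MgCl₂. Started by adding NADPH (1 mM) and glucose-6-phosphate (3 mM). 37 °C, 350 rpm. Aliquots at 0, 10, 20 and 30 min quenched in acetonitrile. Parent compound measured by HPLC-UV/fluorescence as % remaining; Clint from in vitro t1/2 method, scaled to human hepatic Clint.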

[2] = tested on: Liver microsome; assay: Stability in human liver microsomes assessed as metabolite formation at 8 uM at 37 degC in absence of NADPH and glucose-6-phosphate; type: ADME
Procedure, shortened: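 Negative control. Compound 8 µM with pooled human liver microsomes (45 donors, 0.5 mg protein/ml) in 0.1 M phosphate buffer pH 7.4 with 3 mM MgCl₂, without NADPH and glucose-6-phosphate. 37 °C, 350 rpm. Aliquots taken at 0, 10, 20 and 30 min and quenched in acetonitrile. Parent compound measured by HPLC (UV or fluorescence).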

[3] = Apparent permeability in human Caco2 cells; type: ADME, cell-based; conditions: Caco-2
[4] = Thermodynamic solubility in FaSSIF medium after 24 hrs by UV detection and HPLC method; type: physicochemical; conditions: read-out: Therm_solubility
Procedure, shortened: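 Excess solid added to FaSSIF (SIF powder in phosphate buffer), shaken 24 h at 175 rpm and 37 °C, then centrifuged at 20,817g for 15 min. Supernatant quantified by HPLC with UV detection. n = 3.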

Structure (SMILES): C=CCNC(=O)c1cccnc1NCC=C
- Stability [1]: Stable
- Stability [2]: Stable

Structure (SMILES): O=c1c2cccnc2n(Cc2ccccc2)c(=O)n1Cc1ccccc1
- Stability [1]: Stable
- Stability [2]: Stable

Structure (SMILES): C=CCOC(=O)c1cccnc1NC12CC3CC(CC(C3)C1)C2
- Papp [3]: 1.2 ×10⁻⁶ cm/s
- solubility thermodynamic at 24 h [4]: 20.7 µM (≈ 6.47 µg/mL)
- Drug metabolism [1]: metabolite_detected
- Stability [2]: Stable

Structure (SMILES): O=C(NC1CCCCC1)c1cccnc1NC1CCCCC1
- Drug metabolism [1]: metabolite_detected
- Stability [2]: Stable

Structure (SMILES): CCCn1c(=O)c2cccnc2n(CCC)c1=O
- Stability [1]: Stable
- Stability [2]: Stable

Structure (SMILES): CC(C)CCNC(=O)c1cccnc1NCCC(C)C
- Stability [1]: Stable
- Stability [2]: Stable

Structure (SMILES): C=CCNC(=O)c1cccnc1NC(C)(C)CC(C)(C)C
- Drug metabolism [1]: metabolite_detected
- Stability [2]: Stable

Structure (SMILES): C=CCn1c(=O)c2cccnc2n(C2CCCCC2)c1=O
- Stability [1]: Stable
- Stability [2]: Stable

Structure (SMILES): CC(C)CCn1c(=O)c2cccnc2n(CCC(C)C)c1=O
- Drug metabolism [1]: metabolite_detected
- Stability [2]: Stable

Structure (SMILES): COc1ccc2c(c1)c(CC(=O)O)c(C)n2C(=O)c1ccc(Cl)cc1 [INDOMETHACIN]
- Papp [3]: 93.3 ×10⁻⁶ cm/s

Structure (SMILES): C=CCn1c(=O)c2cccnc2n(CC=C)c1=O
- Stability [1]: Stable
- Stability [2]: Stable
